Data from ChEMBL document CHEMBL4480426, “Novel multi-target directed ligands based on annelated xanthine scaffold with aromatic substituents acting on adenosine receptor and monoamine oxidase B. Synthesis, in vitro and in silico studies” (Bioorg Med Chem, 2019).

Biological target: T1, Adenosine receptor A1 (Homo sapiens, UniProt P30542)
T1 sequence (P30542 whole entry): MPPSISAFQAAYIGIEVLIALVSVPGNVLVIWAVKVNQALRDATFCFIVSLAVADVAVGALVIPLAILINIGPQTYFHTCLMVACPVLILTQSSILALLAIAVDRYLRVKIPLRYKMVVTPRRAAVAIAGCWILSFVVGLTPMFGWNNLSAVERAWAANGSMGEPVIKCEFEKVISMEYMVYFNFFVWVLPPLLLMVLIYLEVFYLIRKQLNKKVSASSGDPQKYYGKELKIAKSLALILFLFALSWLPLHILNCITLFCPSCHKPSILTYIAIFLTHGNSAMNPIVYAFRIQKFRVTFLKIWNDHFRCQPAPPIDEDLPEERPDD
Experiment: Displacement of [3H]CCPA from recombinant human adenosine A1 receptor expressed in CHO cells
Format: cell-based
Settings: not given

Row | Compound | Ki
1 | COc1ccccc1CN1CCn2c1nc1c2c(=O)n(C)c(=O)n1C | > 1 µM
2 | Cn1c(=O)c2c(nc3n2CCCCN3Cc2ccccc2Cl)n(C)c1=O | > 1 µM

Biological target: T2, Adenosine receptor A1 (Homo sapiens) (UniProt P30542)
T2 sequence (whole entry): T1 sequence (P30542 whole entry)
Experiment: Displacement of [3H]CCPA from recombinant human adenosine A1 receptor expressed in CHO cells at 1 uM relative to control
Format: cell-based
Settings: not given
How it was run: (§1)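 Purchased membranes of CHO cells expressing human A1 ([3H]CCPA) or human A3 ([3H]PSB-11). A single high compound concentration is screened first; for potent compounds, full inhibition curves spanning 3 orders of magnitude. At least three independent experiments.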

Row | Compound | inhibition
3 | COc1ccccc1CN1CCn2c1nc1c2c(=O)n(C)c(=O)n1C | 30%
4 | Cn1c(=O)c2c(nc3n2CCCCN3Cc2ccccc2Cl)n(C)c1=O | 10%

Biological target: T3, Adenosine receptor A1 (Rattus norvegicus, UniProt P25099)
T3 sequence (P25099 whole entry): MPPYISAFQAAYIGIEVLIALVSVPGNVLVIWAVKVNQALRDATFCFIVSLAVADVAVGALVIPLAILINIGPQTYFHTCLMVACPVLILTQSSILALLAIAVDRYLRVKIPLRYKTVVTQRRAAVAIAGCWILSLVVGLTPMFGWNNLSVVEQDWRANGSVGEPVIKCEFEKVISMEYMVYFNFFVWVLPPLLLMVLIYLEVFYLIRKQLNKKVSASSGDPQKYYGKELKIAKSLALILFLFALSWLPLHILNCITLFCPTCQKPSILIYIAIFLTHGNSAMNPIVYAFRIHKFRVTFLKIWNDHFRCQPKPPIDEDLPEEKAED
Experiment: Displacement of [3H]CCPA from adenosine A1 receptor in rat brain cortical membranes
Format: cell membranes
Settings: not given

Row | Compound | Ki
5 | Cn1c(=O)c2c(nc3n2CCCN3Cc2cc(F)c(F)c(F)c2)n(C)c1=O | > 1 µM
6 | Cc1ccccc1CN1CCCn2c1nc1c2c(=O)n(C)c(=O)n1C | 1.41 µM
7 | Cn1c(=O)c2c(nc3n2CCCN3CCc2cccnc2)n(C)c1=O | > 1 µM
8 | Cn1c(=O)c2c(nc3n2CCCN3Cc2cccs2)n(C)c1=O | 2.65 µM
9 | Cn1c(=O)c2c(nc3n2CCCN3CCc2ccncc2)n(C)c1=O | > 1 µM

Biological target: Adenosine receptor A2a (Homo sapiens, UniProt P29274)
Experiment: Displacement of [3H]MSX2 from recombinant human adenosine A2a receptor expressed in HEK293 cells
Format: cell-based
Settings: not given

Adenosine receptor A2a, sequence (P29274 whole entry): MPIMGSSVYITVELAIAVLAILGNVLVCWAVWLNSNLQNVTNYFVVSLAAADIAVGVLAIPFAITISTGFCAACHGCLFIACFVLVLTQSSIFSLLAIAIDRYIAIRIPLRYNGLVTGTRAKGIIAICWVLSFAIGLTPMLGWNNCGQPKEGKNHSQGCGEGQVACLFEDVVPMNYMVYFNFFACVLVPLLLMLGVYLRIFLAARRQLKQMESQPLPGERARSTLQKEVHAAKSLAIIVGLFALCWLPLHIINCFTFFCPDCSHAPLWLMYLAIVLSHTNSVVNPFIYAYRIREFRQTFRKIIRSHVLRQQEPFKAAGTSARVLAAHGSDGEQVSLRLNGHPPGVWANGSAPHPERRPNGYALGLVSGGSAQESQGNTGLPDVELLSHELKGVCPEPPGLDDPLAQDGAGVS

Row | Compound | Ki
10 | Cn1c(=O)c2c(nc3n2CCCN3Cc2cc(F)c(F)c(F)c2)n(C)c1=O | > 1 µM
11 | Cc1ccccc1CN1CCCn2c1nc1c2c(=O)n(C)c(=O)n1C | 1.02 µM
12 | Cn1c(=O)c2c(nc3n2CCCN3CCc2cccnc2)n(C)c1=O | 3.04 µM
13 | Cn1c(=O)c2c(nc3n2CCCN3Cc2cccs2)n(C)c1=O | 2.02 µM
14 | Cn1c(=O)c2c(nc3n2CCCN3CCc2ccncc2)n(C)c1=O | > 1 µM
15 | COc1ccccc1CN1CCn2c1nc1c2c(=O)n(C)c(=O)n1C | 0.784 µM
16 | Cn1c(=O)c2c(nc3n2CCCCN3Cc2ccccc2Cl)n(C)c1=O | 0.881 µM

Biological target: T4, Adenosine receptor A2b (Homo sapiens, UniProt P29275)
T4 sequence (P29275 whole entry): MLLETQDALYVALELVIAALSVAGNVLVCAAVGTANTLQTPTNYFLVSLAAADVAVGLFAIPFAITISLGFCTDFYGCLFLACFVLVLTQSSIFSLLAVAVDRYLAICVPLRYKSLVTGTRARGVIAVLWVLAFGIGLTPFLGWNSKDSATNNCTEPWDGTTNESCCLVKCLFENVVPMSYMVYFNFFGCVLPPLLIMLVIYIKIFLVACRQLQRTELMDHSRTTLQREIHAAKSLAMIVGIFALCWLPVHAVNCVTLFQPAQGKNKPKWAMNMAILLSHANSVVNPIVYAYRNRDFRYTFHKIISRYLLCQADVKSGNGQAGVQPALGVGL
Experiment: Displacement of [3H]PSB603 from recombinant human adenosine A2b receptor expressed in HEK293 cells
Format: cell-based
Settings: not given

Row | Compound | Ki
17 | Cn1c(=O)c2c(nc3n2CCCN3Cc2cc(F)c(F)c(F)c2)n(C)c1=O | > 1 µM
18 | Cc1ccccc1CN1CCCn2c1nc1c2c(=O)n(C)c(=O)n1C | > 1 µM
19 | Cn1c(=O)c2c(nc3n2CCCN3CCc2cccnc2)n(C)c1=O | > 1 µM
20 | Cn1c(=O)c2c(nc3n2CCCN3Cc2cccs2)n(C)c1=O | > 1 µM
21 | Cn1c(=O)c2c(nc3n2CCCN3CCc2ccncc2)n(C)c1=O | > 1 µM
22 | COc1ccccc1CN1CCn2c1nc1c2c(=O)n(C)c(=O)n1C | > 1 µM
23 | Cn1c(=O)c2c(nc3n2CCCCN3Cc2ccccc2Cl)n(C)c1=O | > 1 µM

Biological target: T5, Adenosine receptor A2b (Homo sapiens) (UniProt P29275)
T5 sequence (whole entry): T4 sequence (P29275 whole entry)
Experiment: Displacement of [3H]PSB603 from recombinant human adenosine A2b receptor expressed in HEK293 cells at 1 uM relative to control
Format: cell-based
Settings: not given
How it was run: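 Purchased membranes of HEK cells expressing human A2A ([3H]MSX-2) or human A2B ([3H]PSB-603). A single high compound concentration is screened first; for potent compounds, full inhibition curves spanning 3 orders of magnitude. At least three independent experiments.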

Row | Compound | inhibition
24 | COc1ccccc1CN1CCn2c1nc1c2c(=O)n(C)c(=O)n1C | 3%
25 | Cn1c(=O)c2c(nc3n2CCCCN3Cc2ccccc2Cl)n(C)c1=O | 41%

Biological target: T6, Adenosine receptor A3 (Homo sapiens, UniProt P0DMS8)
T6 sequence (P0DMS8 whole entry): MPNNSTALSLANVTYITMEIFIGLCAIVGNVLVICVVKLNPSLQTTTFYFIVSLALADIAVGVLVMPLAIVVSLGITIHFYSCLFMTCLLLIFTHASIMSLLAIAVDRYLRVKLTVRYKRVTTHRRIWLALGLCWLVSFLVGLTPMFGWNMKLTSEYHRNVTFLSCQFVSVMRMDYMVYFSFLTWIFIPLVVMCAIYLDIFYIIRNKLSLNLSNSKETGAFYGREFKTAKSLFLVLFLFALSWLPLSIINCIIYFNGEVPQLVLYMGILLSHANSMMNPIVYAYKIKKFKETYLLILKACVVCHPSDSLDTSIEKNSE
Experiment: Displacement of [3H]PSB11 from recombinant human adenosine A3 receptor expressed in CHO cells
Format: cell-based
Settings: not given

Row | Compound | Ki
26 | Cn1c(=O)c2c(nc3n2CCCN3Cc2cc(F)c(F)c(F)c2)n(C)c1=O | > 1 µM
27 | Cc1ccccc1CN1CCCn2c1nc1c2c(=O)n(C)c(=O)n1C | > 1 µM
28 | Cn1c(=O)c2c(nc3n2CCCN3CCc2cccnc2)n(C)c1=O | > 1 µM
29 | Cn1c(=O)c2c(nc3n2CCCN3Cc2cccs2)n(C)c1=O | > 1 µM
30 | Cn1c(=O)c2c(nc3n2CCCN3CCc2ccncc2)n(C)c1=O | > 1 µM
31 | COc1ccccc1CN1CCn2c1nc1c2c(=O)n(C)c(=O)n1C | > 1 µM
32 | Cn1c(=O)c2c(nc3n2CCCCN3Cc2ccccc2Cl)n(C)c1=O | > 1 µM

Biological target: T7, Adenosine receptor A3 (Homo sapiens) (UniProt P0DMS8)
T7 sequence (whole entry): T6 sequence (P0DMS8 whole entry)
Experiment: Displacement of [3H]PSB11 from recombinant human adenosine A3 receptor expressed in CHO cells at 1 uM relative to control
Format: cell-based
Settings: not given
How it was run: as §1

Row | Compound | inhibition
33 | COc1ccccc1CN1CCn2c1nc1c2c(=O)n(C)c(=O)n1C | 15%
34 | Cn1c(=O)c2c(nc3n2CCCCN3Cc2ccccc2Cl)n(C)c1=O | 15%

Biological target: T8, Amine oxidase [flavin-containing] A (Homo sapiens, UniProt P21397)
T8 sequence (P21397 whole entry): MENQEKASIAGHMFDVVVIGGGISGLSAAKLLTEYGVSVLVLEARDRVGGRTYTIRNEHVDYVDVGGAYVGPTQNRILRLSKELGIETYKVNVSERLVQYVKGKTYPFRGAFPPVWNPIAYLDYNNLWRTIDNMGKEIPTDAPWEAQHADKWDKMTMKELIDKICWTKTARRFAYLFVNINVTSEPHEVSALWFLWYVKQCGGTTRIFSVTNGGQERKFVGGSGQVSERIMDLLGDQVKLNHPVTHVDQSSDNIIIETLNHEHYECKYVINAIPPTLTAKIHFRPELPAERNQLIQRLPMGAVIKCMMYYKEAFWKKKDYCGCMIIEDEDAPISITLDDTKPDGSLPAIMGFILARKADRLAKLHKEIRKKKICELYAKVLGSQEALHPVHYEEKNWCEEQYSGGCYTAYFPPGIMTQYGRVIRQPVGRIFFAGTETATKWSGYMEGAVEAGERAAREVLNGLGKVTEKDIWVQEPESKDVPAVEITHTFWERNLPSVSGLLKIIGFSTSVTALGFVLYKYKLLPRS
Experiment: Inhibition of recombinant human MAOA expressed in baculovirus infected BTI insect cells using p-tyramine as substrate preincubated for 30 mins followed by substrate addition and measured over 45 mins by horseradish peroxidase-Amplex Red-coupled fluorometric assay
Settings: not given
How it was run: (§2)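 Human recombinant MAO-A or MAO-B enzyme. Activity detected fluorometrically with the Amplex Red monoamine oxidase assay.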

Row | Compound | IC50
35 | COc1ccccc1CN1CCn2c1nc1c2c(=O)n(C)c(=O)n1C | > 1 µM
36 | Cn1c(=O)c2c(nc3n2CCCCN3Cc2ccccc2Cl)n(C)c1=O | > 1 µM

Biological target: T9, Amine oxidase [flavin-containing] B (Homo sapiens, UniProt P27338)
T9 sequence (P27338 whole entry): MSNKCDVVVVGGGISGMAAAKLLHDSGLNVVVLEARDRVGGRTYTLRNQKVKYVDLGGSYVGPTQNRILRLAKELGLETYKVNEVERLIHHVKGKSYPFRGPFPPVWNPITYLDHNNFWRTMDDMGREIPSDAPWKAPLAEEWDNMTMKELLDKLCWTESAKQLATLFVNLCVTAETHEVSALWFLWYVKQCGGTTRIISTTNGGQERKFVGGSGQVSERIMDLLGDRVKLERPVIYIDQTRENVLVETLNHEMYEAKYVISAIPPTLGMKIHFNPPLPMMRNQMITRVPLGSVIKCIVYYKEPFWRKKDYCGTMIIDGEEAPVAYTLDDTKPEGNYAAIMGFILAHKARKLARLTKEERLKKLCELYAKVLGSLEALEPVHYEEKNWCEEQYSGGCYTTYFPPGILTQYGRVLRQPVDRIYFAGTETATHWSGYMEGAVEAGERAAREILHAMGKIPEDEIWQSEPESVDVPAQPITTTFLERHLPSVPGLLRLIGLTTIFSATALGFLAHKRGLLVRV
Experiment: Inhibition of recombinant human MAOB expressed in baculovirus infected BTI insect cells using p-tyramine as substrate preincubated for 30 mins followed by substrate addition and measured over 45 mins by horseradish peroxidase-Amplex Red-coupled fluorometric assay
Settings: not given
How it was run: as §2

Row | Compound | IC50
37 | Cn1c(=O)c2c(nc3n2CCCN3Cc2cc(F)c(F)c(F)c2)n(C)c1=O | > 1 µM
38 | Cc1ccccc1CN1CCCn2c1nc1c2c(=O)n(C)c(=O)n1C | > 1 µM
39 | Cn1c(=O)c2c(nc3n2CCCN3CCc2cccnc2)n(C)c1=O | > 1 µM
40 | Cn1c(=O)c2c(nc3n2CCCN3Cc2cccs2)n(C)c1=O | > 1 µM
41 | Cn1c(=O)c2c(nc3n2CCCN3CCc2ccncc2)n(C)c1=O | > 1 µM
42 | COc1ccccc1CN1CCn2c1nc1c2c(=O)n(C)c(=O)n1C | 111 µM
43 | Cn1c(=O)c2c(nc3n2CCCCN3Cc2ccccc2Cl)n(C)c1=O | 0.343 µM

Biological target: T8, Amine oxidase [flavin-containing] A
Experiment: Inhibition of recombinant human MAOA expressed in baculovirus infected BTI insect cells at 1 to 100 uM using p-tyramine as substrate preincubated for 30 mins followed by substrate addition and measured over 45 mins by horseradish peroxidase-Amplex Red-coupled fluorometric assay relative to control
Settings: 0.75 h
How it was run: as §2

Row | Compound | inhibition (INH)
44 | COc1ccccc1CN1CCn2c1nc1c2c(=O)n(C)c(=O)n1C | 7%
45 | Cn1c(=O)c2c(nc3n2CCCCN3Cc2ccccc2Cl)n(C)c1=O | 4%

Biological target: T9, Amine oxidase [flavin-containing] B
Experiment: Inhibition of recombinant human MAOB expressed in baculovirus infected BTI insect cells at 1 to 100 uM using p-tyramine as substrate preincubated for 30 mins followed by substrate addition and measured over 45 mins by horseradish peroxidase-Amplex Red-coupled fluorometric assay relative to control
Settings: 0.75 h
How it was run: as §2

Row | Compound | inhibition (INH)
46 | Cn1c(=O)c2c(nc3n2CCCN3Cc2cc(F)c(F)c(F)c2)n(C)c1=O | 24%
47 | Cc1ccccc1CN1CCCn2c1nc1c2c(=O)n(C)c(=O)n1C | 40%
48 | Cn1c(=O)c2c(nc3n2CCCN3CCc2cccnc2)n(C)c1=O | 1%
49 | Cn1c(=O)c2c(nc3n2CCCN3Cc2cccs2)n(C)c1=O | 20%
50 | Cn1c(=O)c2c(nc3n2CCCN3CCc2ccncc2)n(C)c1=O | 4%
